This note sets out measurements from ChEMBL document CHEMBL1212828, “Synthesis and biological evaluation of novel pyrazole compounds” (Bioorg Med Chem, 2010).

pEC50, pIC50: −log10 of the molar value. The source made the active and inactive calls. The calls are words filed in the database; no cut-off is given here.

In assay [1] the target is T1, Prostaglandin G/H synthase 2 (Homo sapiens) (UniProt P35354).
T1 sequence (whole entry): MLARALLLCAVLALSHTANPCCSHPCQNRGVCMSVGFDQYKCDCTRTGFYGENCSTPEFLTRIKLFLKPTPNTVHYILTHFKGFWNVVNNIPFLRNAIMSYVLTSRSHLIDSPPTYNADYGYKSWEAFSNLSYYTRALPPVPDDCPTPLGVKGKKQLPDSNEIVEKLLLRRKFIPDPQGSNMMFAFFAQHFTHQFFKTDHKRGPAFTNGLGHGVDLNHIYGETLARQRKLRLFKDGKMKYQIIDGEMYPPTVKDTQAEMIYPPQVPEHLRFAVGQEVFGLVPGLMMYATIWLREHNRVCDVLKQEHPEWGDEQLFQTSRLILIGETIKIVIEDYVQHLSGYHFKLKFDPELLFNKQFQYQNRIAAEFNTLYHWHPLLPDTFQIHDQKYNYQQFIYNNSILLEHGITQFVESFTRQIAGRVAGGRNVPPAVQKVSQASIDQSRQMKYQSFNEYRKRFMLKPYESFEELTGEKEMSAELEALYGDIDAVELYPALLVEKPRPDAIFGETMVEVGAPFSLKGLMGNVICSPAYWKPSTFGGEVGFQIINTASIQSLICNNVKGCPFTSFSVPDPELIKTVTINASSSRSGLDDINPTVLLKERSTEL
Kind of assay: Inhibition of human COX2 at 100 uM. In outline: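 Screening kit with ovine COX-1 and human recombinant COX-2, run per manufacturer's protocol; percent inhibition of prostaglandin production measured for each isoform.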

The subject of assay [2] is SH-SY5Y. Kind of assay: Neuroprotective activity in human SH-SY5Y cells. The class given is functional, cell-based. A digest of the protocol:
(§1)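 SH-SY5Y cells seeded at 2 × 10^5/mL in DMEM-F12 with 5% FBS; after 24 h medium replaced by supernatant of THP-1 cells stimulated 24 h with LPS + IFN-γ, or by medium containing 250 µM H2O2, with compound added at transfer. Cell death measured by LDH assay 72 h later; five independent experiments; randomized block ANOVA.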

Assay [3] has as its system THP-1. The assay is described as follows: Neuroprotective activity against LPS and IFN-gamma-stimulated neurotoxin production in human THP1 cell assessed as inhibition of THP1 cell secretion-induced toxicity to human SY-SH5Y cells after 48 hrs of LPS nd IFN-gamma challenge measured after 72 hrs by MTT assay. In kind it is functional, cell-based. A digest of the protocol:
(§2)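 THP-1 cells given compound 15 min before LPS (0.5 µg/mL) plus IFN-γ (150 U/mL), then incubated 48 h. Cell-free supernatant moved onto SH-SY5Y cells plated 24 h earlier. Neuronal survival after 72 h by MTT assay or LDH release. 11 independent experiments; IC50 estimated.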
Background: Tetrazolium assays rely on reduction of a dye to a coloured formazan, in cell work by metabolically active cells.

The subject of assay [4] is THP-1. The assay is described as follows: Cytotoxicity against human THP1 cells assessed as reduction in cell viability. In kind it is cell-based. In outline:
(§3)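 THP-1 cells in DMEM-F12 with 5% FBS, 24-well plates, pretreated 15 min with compound or DMSO vehicle, then stimulated with LPS 0.5 µg/mL plus IFN-γ 150 U/mL for 24 h. Death read as supernatant LDH (iodonitrotetrazolium formazan, 490 nm, fraction of Triton X-100 lysate); survival by MTT; MCP-1 by ELISA. Concentration effects by randomized block ANOVA; 8–11 independent experiments.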

The test system of assay [5] is THP-1. The assay is described as follows: Neuroprotective activity against LPS and IFN-gamma-stimulated neurotoxin production in human THP1 cell assessed as inhibition of THP1 cell secretion-induced toxicity to human SY-SH5Y cells after 48 hrs of LPS nd IFN-gamma challenge measured after 72 hrs by LDH release assay. In kind it is functional, cell-based. A digest of the protocol:
as §2
In general terms: Release of lactate dehydrogenase indicates damage to the cell membrane.

Assay [6] deals with SH-SY5Y. Kind of assay: Cytotoxicity against human SH-SY5Y cells assessed as reduction in cell viability at 500 uM after 72 hrs by MTT assay. In kind it is functional. In outline: (§4)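 SH-SY5Y neuroblastoma cells exposed directly to compound at 5–500 µM; viability determined 72 h later by MTT (0.5 mg/mL final, 1 h at 37 °C, SDS/DMF solubilization overnight, 570 nm), relative to cells in fresh medium only.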

Assay [7] deals with SH-SY5Y. The assay is described as follows: Cytotoxicity against human SH-SY5Y cells assessed as reduction in cell viability at 100 uM after 72 hrs by MTT assay. The class given is functional. In outline:
as §4

Assay [8] has as its system SH-SY5Y. Kind of assay: Neuroprotective activity against H2O2-induced oxidative stress in human SH-SY5Y cells. The class given is functional, cell-based. In outline: as §1
Assay [9] has as its system THP-1. Kind of assay: Antiinflammatory activity in human THP1 cells assessed as reduction in LPS and IFN-gamma-induced MCP1 level at 500 uM after 24 hrs. In kind it is functional, cell-based. In outline: as §3
For assay [10], the system named is SH-SY5Y (Homo sapiens). The assay is described as follows: Neuroprotective activity against LPS and IFN-gamma-induced human THP1 cell supernatant-induced death of human SH-SY5Y cells after 72 hrs by MTT assay. The settings on record: THP-1.
Assay [11] concerns THP-1. Kind of assay: Neuroprotective activity against LPS and IFN-gamma-stimulated neurotoxin production in human THP1 cells assessed as increase in THP1 cell secretion-induced LDH release to human SY-SH5Y cells at 10 to 100 uM after 72 hrs. The class given is functional, cell-based. In outline:
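THP-1 cells treated with 10–100 µM compound 15 min before LPS/IFN-γ stimulation for 24 h. Supernatants transferred to SH-SY5Y cells. After 72 h, LDH released into the neuronal medium measured colorimetrically and expressed as a fraction of Triton X-100-lysed wells.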

Assay [12] deals with THP-1. The assay is described as follows: Neuroprotective activity against LPS and IFN-gamma-stimulated neurotoxin production in human THP1 cells assessed as inhibition of THP1 cell secretion-induced toxicity to human sSH-SY5Y cells after 72 hrs by LDH release assay. In kind it is functional, cell-based. A digest of the protocol:
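THP-1 cells pretreated 15 min with compound, then stimulated with LPS (0.5 µg/mL) plus IFN-γ (150 U/mL) for 24 h. Cell-free supernatant transferred to SH-SY5Y cells plated 24 h earlier (2 × 10^5 cells/mL). After 72 h, SH-SY5Y viability read by MTT (0.5 mg/mL, 1 h, 37 °C, OD570) or by LDH release (OD490, relative to Triton X-100 lysis). IC50 estimated.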

For assay [13], the system named is THP-1. The assay is described as follows: Antiinflammatory activity in human THP1 cells assessed as reduction in LPS and IFN-gamma-induced level at 500 uM after 24 hrs.

With `CC(NC(=O)C(=O)Nc1c(C#N)cnn1-c1ccccc1)c1ccccc1` (stereo unspecified), in assay [1], the inhibition was 33.8%. In addition, the outcome in assay [2] was inactive. Further, the pIC50 is 4.85 in assay [3] and 4.40 in assay [5]. Moreover, the pEC50 in [4] is 3.30.
On to `N#Cc1cnn(-c2ccccc2)c1NC(=O)C(=O)Nc1c(C#N)cnn1-c1ccccc1`, for which the inhibition in [1] is 14%. Also, the Activity in [6] was found to be 86%; in [7] it was 23%. In addition, the outcome in assay [2], in assay [9], in assay [10], in [11], in [12] and in assay [13] was Active. In assay [4], the pEC50 is 4.00. For the same molecule, in assay [8], the outcome was inactive.

What is called inhibition is the change of the read-out against control, counted positive when it falls. Low readings indicate a response near the control, high ones a response far below the control. The pIC50 is the negative decadic logarithm of the IC50, by convention in mol/L. As usually defined, the pEC50 is −log10 of the EC50, conventionally taken in molar units.
